Measurements published in ChEMBL document CHEMBL1150666, “Antioxidant and free-radical scavenging activity of constituents of the leaves of Tachigalia paniculata” (J Nat Prod, 2002).

Experiments:
[1] = molecular target: Xanthine dehydrogenase/oxidase (Homo sapiens, UniProt P47989); test: Inhibition of xanthine oxidase-mediated formation of uric acid by spectrophotometry
Summary of the method: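 Xanthine 100 μM in 0.1 M phosphate buffer pH 7.8 with 0.04 units/mL XOD, incubated 10 min at room temperature. Compounds added at several concentrations before enzyme; IC50 from regression lines.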

[2] = ABTS radical scavenging activity assessed as Trolox equivalent antioxidant capacity at 1 mM by spectrophotometry; type: physicochemical; conditions: 1000 µM
Summary of the method: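 ABTS radical cation made from 7 mM ABTS with 2.45 mM potassium persulfate, kept dark at room temperature 12 h. Diluted in PBS pH 7.4 to A734 0.70 and equilibrated at 30 °C. Methanol sample solutions (0.3–2 mM) were added to diluted ABTS. Percent inhibition at 734 nm versus methanol blank, plotted against concentration relative to Trolox; three determinations.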

Xanthine dehydrogenase/oxidase, sequence (P47989 whole entry): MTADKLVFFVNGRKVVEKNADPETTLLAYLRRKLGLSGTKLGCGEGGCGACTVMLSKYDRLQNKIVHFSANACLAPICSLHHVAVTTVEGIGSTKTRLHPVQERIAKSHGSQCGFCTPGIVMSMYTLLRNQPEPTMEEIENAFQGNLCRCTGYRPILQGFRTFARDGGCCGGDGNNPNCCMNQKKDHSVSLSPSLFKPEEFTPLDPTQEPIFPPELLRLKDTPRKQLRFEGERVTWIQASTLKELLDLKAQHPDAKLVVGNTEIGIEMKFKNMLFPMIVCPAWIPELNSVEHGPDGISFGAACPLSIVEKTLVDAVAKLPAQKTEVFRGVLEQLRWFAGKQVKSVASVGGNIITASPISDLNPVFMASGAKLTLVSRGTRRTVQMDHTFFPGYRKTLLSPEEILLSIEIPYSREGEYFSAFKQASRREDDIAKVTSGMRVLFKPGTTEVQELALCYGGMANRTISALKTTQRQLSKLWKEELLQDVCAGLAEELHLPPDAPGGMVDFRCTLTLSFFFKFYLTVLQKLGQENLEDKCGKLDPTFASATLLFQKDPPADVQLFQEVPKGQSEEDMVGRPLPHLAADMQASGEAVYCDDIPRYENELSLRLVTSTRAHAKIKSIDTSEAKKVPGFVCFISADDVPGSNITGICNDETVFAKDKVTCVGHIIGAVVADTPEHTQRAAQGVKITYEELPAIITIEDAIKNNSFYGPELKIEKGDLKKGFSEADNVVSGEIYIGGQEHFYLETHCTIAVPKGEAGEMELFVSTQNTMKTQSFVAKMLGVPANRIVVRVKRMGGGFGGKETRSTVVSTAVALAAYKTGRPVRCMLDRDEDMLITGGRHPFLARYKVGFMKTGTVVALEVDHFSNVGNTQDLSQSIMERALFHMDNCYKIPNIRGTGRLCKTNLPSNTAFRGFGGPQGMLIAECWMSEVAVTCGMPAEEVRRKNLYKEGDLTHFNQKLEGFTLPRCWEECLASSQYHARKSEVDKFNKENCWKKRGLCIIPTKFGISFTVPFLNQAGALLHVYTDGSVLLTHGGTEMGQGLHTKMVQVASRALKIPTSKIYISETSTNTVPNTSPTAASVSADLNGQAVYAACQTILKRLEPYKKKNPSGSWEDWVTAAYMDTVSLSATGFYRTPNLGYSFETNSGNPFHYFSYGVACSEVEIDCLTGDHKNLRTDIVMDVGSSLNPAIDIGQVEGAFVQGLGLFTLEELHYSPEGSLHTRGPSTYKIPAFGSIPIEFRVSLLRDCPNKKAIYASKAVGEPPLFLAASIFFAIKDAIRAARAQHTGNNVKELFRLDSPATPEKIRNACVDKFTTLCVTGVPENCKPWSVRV

For `O=c1c(O[C@@H]2O[C@H](CO)C(O)[C@H](O)[C@H]2O)c(-c2ccc(O)c(O)c2)oc2cc(O)cc(O)c12` (single isomer, unassigned) [ISOQUERCETIN], which IC50 [1] is on record?
The IC50 was 26.3 µM.

And the Activity [2]?
The Activity was 1.1 mM.

For `COC(=O)c1cc(O)c(O)c(O)c1` [GALLIC ACID METHYL ESTER], which IC50 [1] is on record?
The IC50 was 15.5 µM.

And the Activity [2]?
The Activity was 1.154 mM.

With `O=c1c(O[C@@H]2O[C@H](CO)[C@@H](O)[C@H](O)[C@H]2O)c(-c2ccc(O)c(O)c2)oc2cc(O)cc(O)c12` [ISOQUERCETIN] as the compound, how does the IC50 [1] read?
Its IC50 is greater than 50 µM.

And the Activity [2]?
Its Activity is 0.757 mM.

With `O=c1c(O)c(-c2ccc(O)c(O)c2)oc2cc(O)cc(O)c12` [QUERCETIN] as the compound, how does the Activity [2] read?
The Activity was 2.6 mM.

With `C[C@@H]1O[C@@H](OC[C@H]2O[C@@H](Oc3cc(O)c4c(=O)c(O)c(-c5cc(O)c(O)c(O)c5)oc4c3)[C@H](O)[C@@H](O)[C@@H]2O)[C@H](O)[C@H](O)[C@H]1O` as the compound, how does the IC50 [1] read?
The IC50 was 6.13 µM.

And the Activity [2]?
The Activity was 1.42 mM.

For `COC(=O)c1ccc(O)cc1` [METHYLPARABEN], which IC50 [1] is on record?
The IC50 was greater than 50 µM.

And the Activity [2]?
The Activity was 0.147 mM.

With `COC(=O)c1ccc(O)c(O)c1` [METHYL PROTOCATECHUATE] as the compound, how does the IC50 [1] read?
Its IC50 is 29.6 µM.

And the Activity [2]?
The Activity was 0.855 mM.

Which IC50 [1] does the source give for `C[C@@H]1O[C@@H](Oc2c(-c3ccc(O)c(O)c3)oc3cc(O)cc(O)c3c2=O)[C@H](O)[C@H](O)[C@H]1O` [QUERCITRIN] here?
The IC50 was 14.7 µM.

What about the Activity [2] of the same compound?
The Activity was 0.854 mM.

Which results are given for `O=C/C=C/c1ccc(O)c(O)c1` [CAFFEOYL ALDEHYDE]?
IC50 [1]: 31.5 µM; Activity [2]: 0.713 mM

Which IC50 [1] does the source give for `COc1ccc(C=O)cc1O` [ISOVANILLIN] here?
The IC50 was greater than 50 µM.

What about the Activity [2] of the same compound?
Its Activity is 0.144 mM.

Which IC50 [1] does the source give for `O=c1c(O)c(-c2cc(O)c(O)c(O)c2)oc2cc(O[C@@H]3O[C@H](CO[C@@H]4O[C@H](CO)[C@@H](O)[C@H](O)[C@H]4O)[C@@H](O)[C@H](O)[C@H]3O)cc(O)c12` here?
Its IC50 is 6.52 µM.

What about the Activity [2] of the same compound?
The Activity was 1.62 mM.
